Measurements from different studies.
Compare with care: the assays were run in different laboratories.
Target: Cyclin-dependent kinase 5 (CDK5, Homo sapiens, UniProt Q00535)

Compound	test	conditions	remaining binding
O=C(NCCCN1CCOCC1)c1ccc(Nc2nccc(-c3cc4ccccc4s3)n2)cc1	binding, competition with immobilised ligand	1 µM	84%
CCS(=O)(=O)c1cc2cc(C[C@](O)(CC(C)(C)c3ccc(F)cc3C(N)=O)C(F)(F)F)[nH]c2cn1	cell-free assay, competition with immobilised ligand	1 µM	100%
Nc1ncc2c(n1)-c1c([nH]c3ccc(C#CC4CC4)cc13)CCCC2	binding, competition with immobilised ligand	1 µM	96%
O=C(c1ccc(Nc2nccc(-c3cc4ccccc4s3)n2)cc1)N1CCC(N2CCCC2)CC1	binding, competition with immobilised ligand	1 µM	92%
O=C(Nc1c[nH]nc1C(=O)NC1CCNCC1)c1cc(F)cc(F)c1	binding, competition with immobilised ligand	1 µM	100%
CNC(=O)Nc1ccc2c(c1)CC[C@@]21OC(=O)N(CC(=O)N(Cc2ccc(F)cc2)[C@@H](C)C(F)(F)F)C1=O	cell-free assay, competition with immobilised ligand	1 µM	84%
Cc1cnn2ncc(-c3ccnc(N(C)C)n3)c2c1	binding	1 µM	100%
O=C(c1ccc(Nc2ncc(Cl)c(-c3ccc(Cl)s3)n2)cc1)N1CCC(N2CCCC2)CC1	binding, competition with immobilised ligand	1 µM	26%
CC1CCCN1c1nccc(-c2cnn3ncccc23)n1 (stereo not shown)	binding	1 µM	96%
COc1cnc(Nc2cccc(S(N)(=O)=O)c2)nc1N1CCN(c2ccccc2)C(=O)C1	binding, competition with immobilised ligand	1 µM	100%
CN([C@@H]1CCc2c(CC(=O)O)c3ccccc3n2C1)S(=O)(=O)c1ccc(F)cc1	cell-free assay, competition with immobilised ligand	1 µM	100%
CN(c1nccc(-c2cnn3ncccc23)n1)C1CC1	binding	1 µM	100%
COc1ncc2cc3ccccc3nc2c1C#N	cell-free assay, competition with immobilised ligand	5 µM	100%
Cc1cc(NC(=O)c2cccc(S(F)(F)(F)(F)F)c2)cc(-n2ccn3nc(-c4cccnc4)cc23)c1	cell-free assay, competition with immobilised ligand	1 µM	100%
C[C@H]1CCN(c2nccc(-c3cnn4ncccc34)n2)C1	binding	1 µM	97%
C[C@@H]1CN(c2cc(-c3n[nH]c4ccc(OC5(C)CC5)cc34)ncn2)C[C@H](C)O1	cell-free assay, competition with immobilised ligand	0.1 µM	100%
F[C@@H]1CCN(c2nccc(-c3cnn4ncccc34)n2)C1	binding	1 µM	100%
CCN1CCN(Cc2ccc(C(=O)Nc3ccc(C)c(Oc4ccc5c(c4)CC(=O)N5)c3)cc2C(F)(F)F)CC1	binding, competition with immobilised ligand	1 µM	100%
N[C@@H]1CCN(c2nccc(-c3cnn4ncccc34)n2)C1	binding	1 µM	100%
CCCCN(CCCC)C(=O)CN1C[C@@H](c2cc(OC)c3c(c2)OCO3)[C@H](C(=O)O)[C@H]1CC(C)(C)CCC	cell-free assay, competition with immobilised ligand	1 µM	97.7%
CN(C)c1nccc(-c2cnc3ncccn23)n1	binding	1 µM	91%
CNCc1ccccc1-c1csc([C@H](C)Nc2nc(C)nc3cc(OC)c(OC)cc23)c1	cell-free assay, competition with immobilised ligand	1 µM	98%
